A selection: hits, their analogues and other compounds. The true share with any hit is near 1.8%.
CHRM4 PAM – human M4 muscarinic receptor positive allosteric modulators, primary screen, CHO-K1 cells, Fluo-8 calcium fluorescence. CHO-K1 hM4/Gqi5, ACh EC20; 0% = ACh EC20, 100% = maximal ACh. actives 0.4% (n = 360,000). activation, % at 3 µM;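 active means activation above its plate's cutoff, the mean activation of sample wells plus 3 SD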
CHRM5 agonist – human M5 muscarinic receptor agonists, primary screen, CHO-K1 cells, Fluo-8 calcium fluorescence; Muscarinic acetylcholine receptor M5 (Homo sapiens), P08912; activation, % at 3 µM; CHO-K1 hM5 cells; 0% DMSO wells, 100% maximal acetylcholine response; actives 0.19% (n = 360,000);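 active means activation above the run's mean over test compounds plus 3 SD, cut at about 23% in these data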;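 further: signal is peak over basal fluorescence ratio across the kinetic read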
Target sequence (P08912 whole entry, looked up): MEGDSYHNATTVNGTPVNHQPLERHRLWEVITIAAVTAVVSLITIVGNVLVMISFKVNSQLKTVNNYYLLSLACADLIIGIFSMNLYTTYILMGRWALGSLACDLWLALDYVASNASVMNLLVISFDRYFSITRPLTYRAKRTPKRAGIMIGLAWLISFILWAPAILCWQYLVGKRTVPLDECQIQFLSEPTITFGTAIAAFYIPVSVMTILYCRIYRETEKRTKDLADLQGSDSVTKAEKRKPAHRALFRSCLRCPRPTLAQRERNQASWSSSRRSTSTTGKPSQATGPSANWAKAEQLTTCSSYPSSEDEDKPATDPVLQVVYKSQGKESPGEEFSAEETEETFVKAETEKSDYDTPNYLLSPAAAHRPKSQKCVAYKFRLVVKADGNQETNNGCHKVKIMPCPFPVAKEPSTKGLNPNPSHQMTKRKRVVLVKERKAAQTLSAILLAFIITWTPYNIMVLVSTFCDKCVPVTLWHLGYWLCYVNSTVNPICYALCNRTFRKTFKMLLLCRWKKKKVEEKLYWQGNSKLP
CHRM4 agonist – human M4 muscarinic receptor agonists, primary screen, CHO-K1 cells, Fluo-8 calcium fluorescence; actives 0.14% (n = 360,000); AID 624127, 2012; Muscarinic acetylcholine receptor M4 (Homo sapiens), P08173; CHO-K1 hM4/Gqi5; vehicle 0%, full acetylcholine response 100%; activation, % at 3 µM;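 active means activation above the run mean over all test wells plus 3 SD, cut at about 32% in these data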;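 further: peak over basal fluorescence ratio per well then scaled between controls; 0% = DMSO wells and 100% = acetylcholine at EC100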
CHRM5 PAM – human M5 muscarinic receptor positive allosteric modulators, primary screen, CHO-K1 cells, Fluo-8 calcium fluorescence; Muscarinic acetylcholine receptor M5 (Homo sapiens), P08912; CHO-K1 hM5, ACh EC20 PAM; 0% = ACh EC20, 100% = ACh EC100; activation, % at 3 µM; actives 0.3% (n = 360,000); AID 624038, 2012;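 active means activation above the run cutoff, the mean activation of all test compounds plus 3 SD, cut at about 18% in these data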
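Measured by: Fluo-8 calcium fluorescence; material: human M5 receptor in CHO-K1 cells; schedule: Post-acetylcholine fluorescence recording 140 s; benchmarks: low control EC20 acetylcholine (0%), high control EC100 acetylcholine (100%); read-out: Max/basal fluorescence ratio as % of EC20–EC100 ACh window; compound: single dose, 3 µM nominal final test concentration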
M4 antag – human M4 muscarinic receptor antagonists, primary screen, CHO cells, Fluo-8 calcium fluorescence | Muscarinic acetylcholine receptor M4 (Homo sapiens), P08173 | AID 624125, 2012 | CHO-hM4 cells, ACh EC80 | actives 0.73% (n = 360,000) | inhibition, % at 3 µM;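 active means inhibition above its plate's cutoff, the mean inhibition of sample wells plus 3 SD, cut at about 27% in these data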;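 further: 0% = acetylcholine EC80 with DMSO and 100% = DMSO without agonist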
CHRM5 antagonist – human M5 muscarinic receptor antagonists, primary screen, CHO cells, Fluo-8 calcium fluorescence; actives 0.59% (n = 360,000); inhibition, % at 3 µM; CHO-hM5 cells, ACh EC80;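 active means inhibition above a per-plate cutoff, the mean of that plate's test compounds plus 3 SD, cut at about 27% in these data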;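 further: 0% = acetylcholine EC80 with DMSO and 100% = DMSO without agonist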
The depositor's hits bear a star.

`CC(=O)N1c2ccc(S(=O)(=O)N3CCC(C(=O)N4CCN(c5cc(Cl)ccc5C)CC4)CC3)cc2CC1C` (configuration not stated) gave CHRM4 PAM -18.3, CHRM5 agonist 5.2, CHRM4 agonist 20.6, CHRM5 PAM -16.5, M4 antag 36.4* and CHRM5 antagonist 27.8*.
O=C1c2ccccc2C(c2nnnn2-c2ccc3c(c2)OCCO3)N1CCCn1ccnc1 (configuration not stated) was read as CHRM4 PAM -0.9, CHRM5 agonist -1.5, CHRM4 agonist 1.4, CHRM5 PAM 8.5, M4 antag -20.6 and CHRM5 antagonist -2.9.
CC(C)(C)c1cc(NC(=O)c2ccc(OC3CCCC3)cc2)no1 was read as CHRM4 PAM 2.2, CHRM5 agonist 0.5, CHRM4 agonist 1.0, CHRM5 PAM -1.1, M4 antag -4.0 and CHRM5 antagonist 3.1.
CCNC(=S)NNC(=O)CC(C)C was read as CHRM4 PAM -3.2, CHRM5 agonist -1.7, CHRM4 agonist 0.9, CHRM5 PAM 6.9, M4 antag 0.3 and CHRM5 antagonist -5.8.
Screening COc1ccc(-c2nc(-c3cccc(C(F)(F)F)c3)no2)cc1OC returned CHRM4 PAM 29.7*, CHRM5 agonist -1.4, CHRM4 agonist 1.2, CHRM5 PAM -0.1, M4 antag -0.6 and CHRM5 antagonist -4.6.
Screening Oc1ccccc1CN1CCC(C(O)(c2ccccc2)c2ccccc2)CC1 returned CHRM4 PAM -7.7, CHRM5 agonist -8.3, CHRM4 agonist 1.2, CHRM5 PAM -2.1, M4 antag 0.9 and CHRM5 antagonist 3.4.
For COc1cccc(/C=N/NC(=O)C(=O)N2CCCCCC2)c1OC the results were CHRM4 PAM 2.4, CHRM5 agonist -1.9, CHRM4 agonist 1.0, CHRM5 PAM 7.9, M4 antag -12.7 and CHRM5 antagonist -8.4.
O=C(O)c1[nH]c(-c2ccccc2)c2c1C(=O)N(C1CC1)C2=O was read as CHRM4 PAM 1.6, CHRM5 agonist 0.6, CHRM4 agonist 0.1, CHRM5 PAM 3.3, M4 antag -1.7 and CHRM5 antagonist 1.2.
`O=C(Nc1ccccc1)Nc1csc2ccccc12` gave CHRM4 PAM -8.4, CHRM5 agonist 10.1, CHRM4 agonist 15.9, CHRM5 PAM -28.6, M4 antag 11.4 and CHRM5 antagonist 29.3*.
CC(=O)OC[C@]1(OC(C)=O)C[C@@]23CC[C@H]4[C@@](C)(CCC[C@@]4(C)C(=O)O)[C@@H]2CC[C@@H]1C3 was read as CHRM4 PAM 1.9, CHRM5 agonist -0.9, CHRM4 agonist 0.8, CHRM5 PAM -1.6, M4 antag -1.1 and CHRM5 antagonist 6.9.
`CS(=O)(=O)N(CC(=O)N1CCCC1)c1cccc(Cl)c1` gave CHRM4 PAM 4.5, CHRM5 agonist -6.8, CHRM4 agonist 0.2, CHRM5 PAM 28.4*, M4 antag 2.2 and CHRM5 antagonist 3.3.
Screening CC(Sc1nc(-c2ccccc2)c(-c2ccccc2)[nH]1)C(=O)NCC1CCCO1 (configuration not stated) returned CHRM4 PAM 13.2, CHRM5 agonist -0.2, CHRM4 agonist 6.5, CHRM5 PAM -2.2, M4 antag -23.0 and CHRM5 antagonist 5.0.
Cc1nn(C(C)C(=O)NCCc2ccco2)c(=O)c2nn(-c3ccccc3)c(C)c12 (configuration not stated) was read as CHRM4 PAM 50.7*, CHRM5 agonist -0.5, CHRM4 agonist 15.4, CHRM5 PAM 23.5*, M4 antag 16.8 and CHRM5 antagonist 20.5.
For CC1CCN(S(=O)(=O)c2ccc(NC(=O)Cn3nnc(-c4ccccc4F)n3)cc2)CC1 the results were CHRM4 PAM -3.2, CHRM5 agonist -3.2, CHRM4 agonist 4.6, CHRM5 PAM -21.6, M4 antag -3.4 and CHRM5 antagonist 31.4*.
For Cc1ccc2nc(C)cc(C(=O)NC3CCCCCC3)c2c1 the results were CHRM4 PAM 24.6*, CHRM5 agonist 4.9, CHRM4 agonist 1.6, CHRM5 PAM -6.7, M4 antag -18.9 and CHRM5 antagonist -4.1.
`O=C(c1cccc(Cl)c1)N1CCC(=O)N([C@H](COCc2ccccc2)Cc2ccccc2)CC1` gave CHRM4 PAM 0.9, CHRM5 agonist 2.4, CHRM4 agonist 1.9, CHRM5 PAM -1.2, M4 antag -18.6 and CHRM5 antagonist -0.3.
For O=C(NCc1ccccc1)C1c2ccccc2OCC(=O)N1CCc1c[nH]c2ccccc12 (configuration not stated) the results were CHRM4 PAM 7.1, CHRM5 agonist 0.3, CHRM4 agonist 3.7, CHRM5 PAM -0.6, M4 antag -5.0 and CHRM5 antagonist -0.9.
For COc1cc2c(cc1OC)C(=O)C(Br)CC2 (configuration not stated) the results were CHRM4 PAM 10.1, CHRM5 agonist 0.8, CHRM4 agonist 1.4, CHRM5 PAM -3.4, M4 antag -6.6 and CHRM5 antagonist 2.7.
For O=C1CC(c2ccccc2)Sc2ccccc2N1 (configuration not stated) the results were CHRM4 PAM -2.1, CHRM5 agonist -0.2, CHRM4 agonist -0.4, CHRM5 PAM 7.2, M4 antag 1.9 and CHRM5 antagonist -6.3.
For COc1ccc(CC(=O)NC(=S)Nc2cccc(C)c2)cc1 the results were CHRM4 PAM -19.9, CHRM5 agonist 29.6*, CHRM4 agonist 29.1, CHRM5 PAM 5.2, M4 antag 5.4 and CHRM5 antagonist 5.5.
Screening CN1CCN(C(=O)N2c3ccccc3C=Cc3ccccc32)CC1 returned CHRM4 PAM -16.9, CHRM5 agonist -13.0, CHRM4 agonist 0.6, CHRM5 PAM -25.2, M4 antag 70.8* and CHRM5 antagonist 97.6*.
Screening O=C(NCc1cccnc1)C(=O)C1C(=O)Nc2ccccc21 (configuration not stated) returned CHRM4 PAM 1.2, CHRM5 agonist 4.0, CHRM4 agonist 1.6, CHRM5 PAM 18.2*, M4 antag -17.1 and CHRM5 antagonist -12.9.
`CCOC(=O)CN(C(=O)CSc1nnc(CNc2ccc(F)cc2)o1)c1ccccc1` gave CHRM4 PAM 4.8, CHRM5 agonist -2.0, CHRM4 agonist 2.5, CHRM5 PAM -2.8, M4 antag 0.5 and CHRM5 antagonist -10.2.
